Measurements taken from ChEMBL document CHEMBL1132528, “A novel molecular design of thrombin receptor antagonist” (Bioorg Med Chem Lett, 1999).
Activity calls are given as the source filed them. The rule behind the calls is not given here. Peptide text beside a SMILES is read from it.

What was measured:
Homo sapiens [1] = organism: Homo sapiens; test: Platelet aggregation activity of the compound; IA means inactive; format: functional, organism-based
Procedure, shortened: (§1)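 Human platelet-rich plasma from healthy donors who had taken no medication for the previous two weeks. Synthetic peptides were added directly and scored for their ability to induce platelet aggregation.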

[2] = molecular target: T1, Proteinase-activated receptor 1 (Homo sapiens) (UniProt P25116); test: Thrombin receptor antagonistic activity was evaluated by the inhibition of platelet aggregation induced by the agonist SFLLRNP; IA means inactive; format: functional
T1 sequence (whole entry): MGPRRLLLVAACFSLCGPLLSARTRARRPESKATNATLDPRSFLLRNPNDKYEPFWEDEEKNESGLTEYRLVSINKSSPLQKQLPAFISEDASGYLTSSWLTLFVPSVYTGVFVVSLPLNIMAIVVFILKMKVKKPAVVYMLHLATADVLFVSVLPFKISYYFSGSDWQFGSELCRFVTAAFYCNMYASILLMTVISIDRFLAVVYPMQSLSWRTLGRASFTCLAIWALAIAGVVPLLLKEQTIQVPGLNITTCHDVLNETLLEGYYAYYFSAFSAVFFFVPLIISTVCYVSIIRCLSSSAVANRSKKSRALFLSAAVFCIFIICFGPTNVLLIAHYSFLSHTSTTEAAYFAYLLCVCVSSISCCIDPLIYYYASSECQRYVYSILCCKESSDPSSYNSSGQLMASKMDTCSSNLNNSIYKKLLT
Procedure, shortened: (§2)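 Human platelet-rich plasma from drug-free healthy donors. Test peptide (e.g. 100 μM) was incubated in the plasma for 3 min, then SFLLRNP agonist was added to induce aggregation. Inhibition of aggregation was measured; IC50 came from dose-dependent inhibition.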

Homo sapiens [3] = organism: Homo sapiens; test: Platelet aggregation activity of the compound; format: functional, organism-based; procedure, shortened: as §1
[4] = molecular target: T1, Proteinase-activated receptor 1 (Homo sapiens); test: Thrombin receptor antagonistic activity was evaluated by the inhibition of platelet aggregation induced by the agonist SFLLRNP; format: functional; set-up: scale not given: the % may be the effect or the level left; procedure, shortened: as §2

Row | SMILES | EC50 (Homo sapiens [1]) | Activity [2] | EC50 (Homo sapiens [3]) | Activity [4]
1 | CC(C)C[C@H](NC(=O)[C@H](Cc1ccccc1)NC(=O)[C@@H](N)CO)C(=O)N[C@@H](CC(=O)O)C(=O)N[C@@H](CCCN=C(N)N)C(=O)N[C@@H](CC(N)=O)C(=O)N1CCC[C@H]1C(=O)O (H-SFLDRNP-OH) | Not Active | inactive |  | 
2 | CC(C)C[C@H](NC(=O)[C@H](CC(C)C)NC(=O)[C@H](CC(=O)O)NC(=O)[C@@H](N)CO)C(=O)N[C@@H](CCCN=C(N)N)C(=O)N[C@@H](CC(N)=O)C(=O)N1CCC[C@H]1C(=O)O (H-SDLLRNP-OH) | Not Active | inactive |  | 
3 | CC(C)C[C@H](NC(=O)[C@H](CC(C)C)NC(=O)[C@H](Cc1ccccc1)NC(=O)[C@@H](N)CC(=O)O)C(=O)N[C@@H](CCCN=C(N)N)C(=O)N[C@@H](CC(N)=O)C(=O)N1CCC[C@H]1C(=O)O (H-DFLLRNP-OH) | Not Active | inactive |  | 
4 | CC(C)C[C@H](NC(=O)[C@H](CC(C)C)NC(=O)[C@H](Cc1ccccc1)NC(=O)[C@@H](N)CO)C(=O)N[C@@H](CC(=O)O)C(=O)N[C@@H](CC(N)=O)C(=O)N1CCC[C@H]1C(=O)O (H-SFLLDNP-OH) | Not Active | inactive |  | 

The remaining lines, values ahead:

Row | EC50 (Homo sapiens [1]) | Activity [2] | EC50 (Homo sapiens [3]) | Activity [4] | SMILES
5 |  | inactive | 4.36 µM |  | CC(C)C[C@H](NC(=O)[C@H](CC(C)C)NC(=O)[C@H](Cc1ccccc1)NC(=O)[C@@H](N)CO)C(=O)N[C@@H](CCCN=C(N)N)C(=O)N[C@@H](CC(=O)O)C(=O)N1CCC[C@H]1C(=O)O (H-SFLLRDP-OH)
6 |  | inactive | 4.27 µM |  | CC(C)C[C@H](NC(=O)[C@H](CC(C)C)NC(=O)[C@H](Cc1ccccc1)NC(=O)[C@@H](N)CO)C(=O)N[C@@H](CCCN=C(N)N)C(=O)N[C@@H](CC(N)=O)C(=O)N1CCC[C@H]1C(=O)O (H-SFLLRNP-OH)
7 | Not Active |  |  | 19% | CC(C)C[C@H](NC(=O)[C@H](CC(=O)O)NC(=O)[C@H](Cc1ccccc1)NC(=O)[C@@H](N)CO)C(=O)N[C@@H](CCCN=C(N)N)C(=O)N[C@@H](CC(N)=O)C(=O)N1CCC[C@H]1C(=O)O (H-SFDLRNP-OH)
8 |  | inactive | 4.27 µM |  | CC(C)C[C@H](NC(=O)[C@H](CC(C)C)NC(=O)[C@H](Cc1ccccc1)NC(=O)[C@@H](N)CO)C(=O)N[C@@H](CCCN=C(N)N)C(=O)N[C@@H](CC(N)=O)C(=O)N[C@@H](CC(=O)O)C(=O)O (H-SFLLRND-OH)
